Data as given in ChEMBL document CHEMBL1817571, “Design and synthesis of new prostaglandin D₂ receptor antagonists” (Bioorg Med Chem, 2011).

Columns and labels:
[1] = AUC (infinity) in rat at 1 mg/kg, iv; assay type: ADME, organism-based; design: time infinity, dose 1 mg/kg, route intravenous; settings: plasma
How it was run: (§1)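 Fasted male rats (n = 3) received 1 mg/kg iv or 10 mg/kg po. Jugular vein blood was drawn with a heparinized syringe at pre-dose and 2 (iv only), 5, 15 and 30 min, and 1, 2, 4, 6 and 8 h. Plasma was obtained by centrifugation at 4 °C and stored at −80 °C. AUC, Cmax, T1/2, Vss and CL came from the plasma concentration–time course. BA was derived from dose-normalized AUCpo/AUCiv.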

[2] = Oral bioavailability in rat at 10 mg/kg; assay type: ADME, organism-based; settings: in vivo; how it was run: as §1
[3] = target: T1, Prostaglandin D2 receptor (Mus musculus, UniProt P70263); assay: Displacement of [3H]PGD2 from mouse prostanoid DP receptor expressed in CHO cells after 20 mins by liquid scintillation counting
T1 sequence (P70263 whole entry): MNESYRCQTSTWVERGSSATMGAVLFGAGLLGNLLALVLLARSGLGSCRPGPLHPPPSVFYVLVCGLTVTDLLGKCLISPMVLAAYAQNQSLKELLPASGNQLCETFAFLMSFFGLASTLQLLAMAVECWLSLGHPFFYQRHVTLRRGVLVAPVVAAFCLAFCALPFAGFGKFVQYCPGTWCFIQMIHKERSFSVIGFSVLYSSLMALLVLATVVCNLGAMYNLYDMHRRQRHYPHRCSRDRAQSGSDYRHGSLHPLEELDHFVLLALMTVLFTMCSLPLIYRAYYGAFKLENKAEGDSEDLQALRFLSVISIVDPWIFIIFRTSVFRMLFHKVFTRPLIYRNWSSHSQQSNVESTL

[4] = target: Prostaglandin E2 receptor EP2 subtype (Mus musculus, UniProt Q62053); assay: Displacement of [3H]PGE2 from mouse prostaglandin EP2 receptor expressed in CHO cells after 60 mins by liquid scintillation counting; assay type: cell-based
Prostaglandin E2 receptor EP2 subtype, sequence (Q62053 whole entry): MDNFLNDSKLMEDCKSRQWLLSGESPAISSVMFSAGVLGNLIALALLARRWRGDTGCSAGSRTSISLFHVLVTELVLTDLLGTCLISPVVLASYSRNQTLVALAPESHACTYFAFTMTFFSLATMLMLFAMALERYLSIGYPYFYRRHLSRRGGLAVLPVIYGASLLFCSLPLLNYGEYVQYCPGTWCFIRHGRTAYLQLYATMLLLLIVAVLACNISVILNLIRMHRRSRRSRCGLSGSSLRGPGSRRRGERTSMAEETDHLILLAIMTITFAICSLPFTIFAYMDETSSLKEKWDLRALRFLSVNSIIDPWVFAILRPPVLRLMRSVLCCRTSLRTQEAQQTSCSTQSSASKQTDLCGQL
How it was run: (§2)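 Membranes came from CHO cells stably expressing mEP1, EP2, EP3 or EP4. They were incubated with 2.5 nM [3H]PGE2 and graded test concentrations in 10 mM KH2PO4–KOH (1 mM EDTA, 10 mM MgCl2, 100 mM NaCl, pH 6.0) at room temperature, 20 min for EP1 and 60 min for EP2–4. Reactions were filtered on GF/B, washed with ice-cold buffer, and counted by scintillation. IC50 came by regression, with Ki via Cheng–Prusoff.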

[5] = target: T2, Prostaglandin E2 receptor EP1 subtype (Mus musculus, UniProt P35375); assay: Displacement of [3H]PGE2 from mouse prostaglandin EP1 receptor expressed in CHO cells after 20 mins by liquid scintillation counting
T2 sequence (P35375 whole entry): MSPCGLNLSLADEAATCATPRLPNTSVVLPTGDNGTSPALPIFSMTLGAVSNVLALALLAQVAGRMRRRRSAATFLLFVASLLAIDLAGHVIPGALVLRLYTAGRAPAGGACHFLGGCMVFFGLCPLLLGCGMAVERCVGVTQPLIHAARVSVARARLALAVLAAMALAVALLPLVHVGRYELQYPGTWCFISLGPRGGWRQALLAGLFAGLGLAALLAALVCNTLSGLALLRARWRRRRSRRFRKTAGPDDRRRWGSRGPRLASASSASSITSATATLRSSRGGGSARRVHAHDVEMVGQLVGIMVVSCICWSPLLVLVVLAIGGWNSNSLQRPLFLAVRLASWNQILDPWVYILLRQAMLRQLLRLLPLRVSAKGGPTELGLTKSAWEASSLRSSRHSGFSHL

[6] = AUC (infinity) in rat at 10 mg/kg, po; assay type: ADME, organism-based; design: time infinity, dose 10 mg/kg, route oral; settings: plasma; how it was run: as §1
[7] = Half life in rat at 1 mg/kg, iv; assay type: ADME, organism-based; design: dose 1 mg/kg, route intravenous; settings: in vivo; how it was run: as §1
[8] = target: T1, Prostaglandin D2 receptor; assay: Antagonist activity at mouse prostanoid DP receptor expressed in CHO cells assessed as inhibition of PGD2-induced intracellular cAMP production; assay type: functional, cell-based
How it was run: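 CHO-mDP cells were seeded at 1×10^5 cells/well and grown 2 days. They were preincubated about 10 min at 37 °C in MEM with 2 µM diclofenac, then about 10 min in MEM with 0.1% BSA, 1 mM IBMX and 2 µM diclofenac. Test compounds at various concentrations plus 10 nM PGD2 were then added for 10 min at 37 °C. Reactions were stopped with 10% TCA, extracted with tri-n-octylamine/chloroform, and cAMP was measured by EIA.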

[9] = Half life in rat at 10 mg/kg, po; assay type: ADME, organism-based; design: dose 10 mg/kg, route oral; settings: in vivo; how it was run: as §1
[10] = target: T3, Prostaglandin E2 receptor EP3 subtype (Mus musculus, UniProt P30557); assay: Displacement of [3H]PGE2 from mouse prostaglandin EP3alpha receptor expressed in CHO cells after 60 mins by liquid scintillation counting; assay type: cell-based; how it was run: as §2
T3 sequence (P30557 whole entry): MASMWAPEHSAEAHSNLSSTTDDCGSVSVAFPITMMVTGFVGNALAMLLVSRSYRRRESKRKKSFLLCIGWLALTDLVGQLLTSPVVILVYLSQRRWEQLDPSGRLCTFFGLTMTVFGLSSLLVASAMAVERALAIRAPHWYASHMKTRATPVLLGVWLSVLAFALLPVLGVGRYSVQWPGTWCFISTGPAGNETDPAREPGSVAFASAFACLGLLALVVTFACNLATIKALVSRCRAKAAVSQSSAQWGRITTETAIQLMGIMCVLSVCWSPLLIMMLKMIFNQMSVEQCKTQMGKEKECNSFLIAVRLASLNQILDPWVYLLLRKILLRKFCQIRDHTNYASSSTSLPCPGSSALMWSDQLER

Prostacyclin receptor = Prostacyclin receptor (Homo sapiens, UniProt P43119); assay: Displacement of [3H]Iloprost from human prostanoid IP receptor expressed in CHO cells after 30 mins by liquid scintillation counting
Prostacyclin receptor, sequence (P43119 whole entry): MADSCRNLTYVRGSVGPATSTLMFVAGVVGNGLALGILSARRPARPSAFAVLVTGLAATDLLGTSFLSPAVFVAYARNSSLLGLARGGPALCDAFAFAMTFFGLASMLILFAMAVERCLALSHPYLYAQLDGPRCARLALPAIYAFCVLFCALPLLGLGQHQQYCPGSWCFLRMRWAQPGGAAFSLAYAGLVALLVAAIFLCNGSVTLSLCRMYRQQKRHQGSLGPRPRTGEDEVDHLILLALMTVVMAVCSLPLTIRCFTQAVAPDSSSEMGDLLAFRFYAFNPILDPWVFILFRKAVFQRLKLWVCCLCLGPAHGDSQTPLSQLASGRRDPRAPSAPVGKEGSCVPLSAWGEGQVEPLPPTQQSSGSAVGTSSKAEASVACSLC

[11] = Total clearance in rat at 1 mg/kg, iv; assay type: ADME, organism-based; design: dose 1 mg/kg, route intravenous; settings: in vivo; how it was run: as §1
[12] = target: Prostaglandin E2 receptor EP4 subtype (Mus musculus, UniProt P32240); assay: Displacement of [3H]PGE2 from mouse prostaglandin EP4 receptor expressed in CHO cells after 60 mins by liquid scintillation counting; assay type: cell-based; how it was run: as §2
Prostaglandin E2 receptor EP4 subtype, sequence (P32240 whole entry): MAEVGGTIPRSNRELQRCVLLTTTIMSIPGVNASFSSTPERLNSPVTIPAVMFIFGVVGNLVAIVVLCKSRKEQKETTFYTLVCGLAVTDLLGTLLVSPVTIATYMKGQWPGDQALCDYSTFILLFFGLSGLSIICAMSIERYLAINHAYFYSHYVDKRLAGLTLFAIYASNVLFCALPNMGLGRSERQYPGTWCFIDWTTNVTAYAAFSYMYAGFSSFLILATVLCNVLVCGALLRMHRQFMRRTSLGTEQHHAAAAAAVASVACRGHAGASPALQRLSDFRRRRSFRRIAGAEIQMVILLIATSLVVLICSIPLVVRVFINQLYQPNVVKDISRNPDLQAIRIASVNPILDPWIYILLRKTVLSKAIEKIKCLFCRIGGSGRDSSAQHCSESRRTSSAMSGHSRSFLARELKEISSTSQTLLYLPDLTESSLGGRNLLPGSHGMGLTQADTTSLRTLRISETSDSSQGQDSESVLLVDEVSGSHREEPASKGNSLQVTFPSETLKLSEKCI

[13] = Cmax in rat at 10 mg/kg, po; assay type: ADME, organism-based; design: dose 10 mg/kg, route oral; settings: in vivo; how it was run: as §1
[14] = Volume of distribution at steady state in rat at 1 mg/kg, iv; assay type: ADME, organism-based; design: dose 1 mg/kg, route intravenous; settings: in vivo, read-out: Vdss; how it was run: as §1
Thromboxane A2 receptor = target: T4, Thromboxane A2 receptor (Homo sapiens, UniProt P21731); assay: Displacement of [3H]-SQ29548 from human prostanoid TP receptor expressed in CHO cells after 30 mins by liquid scintillation counting
T4 sequence (P21731 whole entry): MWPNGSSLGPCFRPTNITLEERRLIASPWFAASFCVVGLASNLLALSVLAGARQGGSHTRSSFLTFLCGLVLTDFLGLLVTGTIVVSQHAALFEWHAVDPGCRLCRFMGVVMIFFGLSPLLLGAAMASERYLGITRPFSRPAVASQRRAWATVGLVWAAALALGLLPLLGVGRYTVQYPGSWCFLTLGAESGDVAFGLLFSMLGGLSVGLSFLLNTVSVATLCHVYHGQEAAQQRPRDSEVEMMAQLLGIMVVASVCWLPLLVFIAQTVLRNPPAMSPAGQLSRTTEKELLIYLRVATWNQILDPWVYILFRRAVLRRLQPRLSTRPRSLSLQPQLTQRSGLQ

[15] = target: Prostaglandin F2-alpha receptor (Mus musculus, UniProt P43117); assay: Displacement of [3H]PGF2alpha from mouse prostanoid FP receptor expressed in CHO cells after 60 mins by liquid scintillation counting; assay type: cell-based
Prostaglandin F2-alpha receptor, sequence (P43117 whole entry): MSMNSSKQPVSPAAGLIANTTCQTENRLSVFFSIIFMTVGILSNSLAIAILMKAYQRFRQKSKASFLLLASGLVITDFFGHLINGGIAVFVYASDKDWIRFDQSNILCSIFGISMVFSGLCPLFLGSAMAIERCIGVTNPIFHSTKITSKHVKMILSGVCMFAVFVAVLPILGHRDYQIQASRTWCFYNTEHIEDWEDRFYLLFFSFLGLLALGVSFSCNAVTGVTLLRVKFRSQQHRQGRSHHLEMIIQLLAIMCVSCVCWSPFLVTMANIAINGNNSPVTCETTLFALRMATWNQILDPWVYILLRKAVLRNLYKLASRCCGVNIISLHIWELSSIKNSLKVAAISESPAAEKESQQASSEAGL
How it was run: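 CHO-mFP membranes were incubated with 2.5 nM [3H]PGF2α and varied test concentrations in 10 mM KH2PO4–KOH, 1 mM EDTA, 10 mM MgCl2, 100 mM NaCl, pH 6.0, for 60 min at room temperature. Samples were then filtered on GF/B, washed with ice-cold phosphate/NaCl buffer, and counted by scintillation. IC50 came from the regression curve, and Ki = IC50/(1+[L]/Kd).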

[16] = target: T2, Prostaglandin E2 receptor EP1 subtype; assay: Displacement of [3H]PGE2 from mouse prostaglandin EP1 receptor expressed in CHO cells after 60 mins by liquid scintillation counting; assay type: cell-based

Structure (SMILES) | Ki [3] [nM] | Ki [4] [nM] | Ki [5] [nM] | IC50 [8] [nM] | Ki [10] [nM] | Ki (Prostacyclin receptor) [nM] | Ki [12] [nM] | other results
CN1C[C@@H](COc2ccc(C(=O)Nc3cccc(CC(=O)O)c3)cc2)Oc2ccccc21 | 310 | 520 | 2100 | 220 | > 10000 | 6400 | > 10000 | AUC(0-inf) [1]: 670 ng·h/mL; bioavailability [2]: 119%; AUC(0-inf) [6]: 8000 ng·h/mL; half-life [7]: 0.27 h; half-life [9]: 1.8 h; clearance [11]: 25 mL/min/kg; Cmax [13]: 4900 ng/mL; Vd [14]: 0.22 L/kg
CN1C[C@@H](COc2ccc(S(=O)(=O)Nc3cccc(CC(=O)O)c3)cc2)Oc2ccccc21 | 430 | 2300 | 2700 |  | 210 | 4600 | 140 | 
CN1C[C@@H](COc2ccc(NC(=O)c3cccc(CC(=O)O)c3)cc2)Oc2ccccc21 | 5300 | 3500 | > 10000 |  | > 10000 | > 10000 | > 10000 | 
CN1C[C@@H](COc2ccc(C(=O)N(C)c3cccc(CC(=O)O)c3)cc2)Oc2ccccc21 | 760 | 5300 | > 10000 |  | 1700 | > 10000 | > 10000 | 
CCN(C(=O)c1ccc(OC[C@@H]2CN(C)c3ccccc3O2)cc1)c1cccc(CC(=O)O)c1 | 770 | > 10000 | 1300 |  | 700 | 2900 | > 10000 | 
Cc1cc(OC[C@@H]2CN(C)c3ccccc3O2)ccc1C(=O)Nc1cccc(CC(=O)O)c1 | 18 |  | > 10000 | 3.3 | > 10000 | 3600 | > 10000 | Ki (Thromboxane A2 receptor): > 10000 nM; Ki [15]: > 10000 nM
CN1C[C@@H](COc2ccc(C(=O)Nc3cccc(CC(=O)O)c3)c(Cl)c2)Oc2ccccc21 | 16 |  |  | 20 |  |  |  | 
Cc1cc(OC[C@@H]2CN(C)c3ccccc3O2)ccc1C(=O)Nc1cccc(CC(=O)O)c1C | 59 |  |  | 28 |  |  |  | 
Cc1cc(CC(=O)O)cc(NC(=O)c2ccc(OC[C@@H]3CN(C)c4ccccc4O3)cc2C)c1 | 8.4 | 62 | > 10000 | 3.4 | > 10000 | 3500 | 670 | Ki (Thromboxane A2 receptor): > 10000 nM; Ki [15]: > 10000 nM
Cc1ccc(NC(=O)c2ccc(OC[C@@H]3CN(C)c4ccccc4O3)cc2C)cc1CC(=O)O | 11 |  |  | 6.1 |  |  |  | 
Cc1cc(OC[C@@H]2CN(C)c3ccccc3O2)ccc1C(=O)Nc1cc(CC(=O)O)ccc1Cl | 7.7 |  |  |  |  |  |  | 
Cc1cc(OC[C@@H]2CN(C)c3ccccc3O2)ccc1C(=O)Nc1cc(CC(=O)O)ccc1F | 19 |  |  | 1.8 |  |  |  | 
Cc1cc(OC[C@@H]2CN(C)c3ccccc3O2)ccc1C(=O)Nc1cc(F)cc(CC(=O)O)c1 | 7.4 |  |  | 5.6 |  |  |  | 
Cc1cc(OC[C@@H]2CN(C)c3ccccc3O2)ccc1C(=O)Nc1ccc(F)c(CC(=O)O)c1 | 15 |  |  | 1.2 |  |  |  | 
COc1ccc(NC(=O)c2ccc(OC[C@@H]3CN(C)c4ccccc4O3)cc2C)cc1CC(=O)O | 24 |  |  | 20 |  |  |  | 
Cc1ccc(CC(=O)O)cc1NC(=O)c1ccc(OC[C@@H]2CN(C)c3ccccc3O2)cc1Cl | 26 |  |  | 6 |  |  |  | 
Cc1cc(CC(=O)O)cc(NC(=O)c2ccc(OC[C@@H]3CN(C)c4ccccc4O3)cc2Cl)c1 | 12 |  |  | 5.4 |  |  |  | 
Cc1ccc(NC(=O)c2ccc(OC[C@@H]3CN(C)c4ccccc4O3)cc2Cl)cc1CC(=O)O | 17 |  |  | 3.9 |  |  |  | 
CN1C[C@@H](COc2ccc(C(=O)Nc3cc(CC(=O)O)ccc3Cl)c(Cl)c2)Oc2ccccc21 | 13 | 44 | 6600 | 4.3 | > 10000 | 1600 | > 10000 | Ki (Thromboxane A2 receptor): > 10000 nM; Ki [15]: > 10000 nM
CN1C[C@@H](COc2ccc(C(=O)Nc3cc(CC(=O)O)ccc3F)c(Cl)c2)Oc2ccccc21 | 17 | 22 |  | 7.4 | > 10000 | > 10000 | > 10000 | Ki (Thromboxane A2 receptor): > 10000 nM; Ki [15]: > 10000 nM; Ki [16]: > 10000 nM
CN1C[C@@H](COc2ccc(C(=O)Nc3ccc(F)c(CC(=O)O)c3)c(Cl)c2)Oc2ccccc21 | 25 |  |  | 50 |  |  |  | 
COc1ccc(NC(=O)c2ccc(OC[C@@H]3CN(C)c4ccccc4O3)cc2Cl)cc1CC(=O)O | 36 |  |  | 41 |  |  |  | 
Cc1cc2c(CC(=O)O)cccc2n1C(=O)c1ccc(OC[C@@H]2CN(C)c3ccccc3O2)cc1 |  |  |  |  |  |  |  | AUC(0-inf) [1]: 7200 ng·h/mL; bioavailability [2]: 34%; AUC(0-inf) [6]: 24300 ng·h/mL; half-life [7]: 9.8 h; half-life [9]: 5.4 h; clearance [11]: 2.4 mL/min/kg; Cmax [13]: 3500 ng/mL; Vd [14]: 1.8 L/kg
